Experiment [1] is described as follows: inhibitors of TNFa-induced NFkB p65 translocation, primary screen, imaging, HUVEC, MLSMR starter and 10KST1 sets (AID 438;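 active means inhibition above 20% together with a positive visual image hit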;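 further: compound added about 3h40 before a 20 min TNFalpha stimulation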;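 on inhibition: signal is the nuclear over cytoplasmic p65 intensity ratio per well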). To be noted: HUVEC TNFa-induced p65 nuclear translocation; cell count: measured here: nuclei count (cytotoxicity indicator), at 2.08 µM; inhibition: at 2 µM, stronger effect = higher value, 0% TNFa-plus-vehicle, 100% no-TNFa wells.
Experiment [2] in a line: inhibitors of mutant huntingtin aggregation, primary screen, imaging, exon1htt(103Q)mCFP cells, high-content imaging (AID 483;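 active means visual image review flags a hit and inhibition of aggregation exceeds 20%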;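 further: compound exposure lasted 3 days before fixation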;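 on nuclei count: percent of the per-plate median nuclei count of sample wells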). To be noted: exon1htt(103Q)mCFP cell line, aggregate imaging, at 2 µM; inhibition of aggregation: stronger effect = higher value; nuclei count: measured here: cell count, toxicity.
The nature of experiment [3]: inhibitors of E-selectin induction by TNFa, primary screen, imaging, HUVEC, immunofluorescence, MLSMR starter and 10KST1 sets (AID 487;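 active means visually confirmed hit in the image check and inhibition above 20%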;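 on inhibition: signal is fraction of cell area covered by stained E-selectin grains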;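 on nuclei count: 100% = median nuclei count of all wells on the same plate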). The settings on record: HUVEC TNFalpha-induced E-selectin immunofluorescence imaging, at 2 µM; inhibition: stronger effect = higher value; nuclei count: measured here: cell number, toxicity.
Experiment [4] deals with Voltage-gated potassium channel subunit beta-2 (Rattus norvegicus) (UniProt P62483). Put plainly: KvBeta enzyme negative modulators, primary screen, biochemical, NADPH fluorescence (AID 622;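 active means fluorescence slope higher than the sample average by over 3 SD, cut at about -0.22 in these data, passing the limit was not always enough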;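 further: slope of raw intensity against log time taken from 70 to 1610 s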). To be noted: recombinant KvBeta, 4-cyanobenzaldehyde reduction, at 10 µM, stronger effect = higher value.
Chain of Voltage-gated potassium channel subunit beta-2 (Rattus norvegicus) (P62483 whole entry, looked up): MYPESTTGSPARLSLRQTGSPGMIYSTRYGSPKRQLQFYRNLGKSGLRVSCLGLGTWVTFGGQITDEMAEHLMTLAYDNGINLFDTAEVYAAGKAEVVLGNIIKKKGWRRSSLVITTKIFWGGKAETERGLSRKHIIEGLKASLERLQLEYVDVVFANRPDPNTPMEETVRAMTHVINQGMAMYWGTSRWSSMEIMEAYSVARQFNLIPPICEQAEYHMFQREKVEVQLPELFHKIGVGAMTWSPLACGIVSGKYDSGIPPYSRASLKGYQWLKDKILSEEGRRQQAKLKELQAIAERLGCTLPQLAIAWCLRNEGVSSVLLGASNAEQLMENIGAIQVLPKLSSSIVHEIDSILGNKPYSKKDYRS
For experiment [5] the target is unchanged. Put plainly: KvBeta positive modulators, primary screen, biochemical, NADPH fluorescence (AID 623;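 active means NADPH fluorescence slope more negative than the mean of all samples by about 3 SD, 99.7% confidence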;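 further: fluorescence intensity change per second fitted from 20 to 320 s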). The settings on record: Recombinant KvBeta, NADPH fluorescence decrease slope, 10 min; at 10 µM; stronger effect = lower value.
The target in experiment [6] is Muscarinic acetylcholine receptor M4 (Homo sapiens) (UniProt P08173). As to the kind of experiment: compounds altering M4/GIRK thallium flux, either direction, primary screen, M4 allosteric agonist project, cell-based, HEK293 M4/GIRK, BTC-AM (AID 625;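 active means fluorescence slope after compound addition differing from the mean of all tested samples at 99.7% confidence, mostly higher but some lower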;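 further: thallium influx through GIRK channels coupled to M4 in HEK293 cells with BTC-AM dye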). The settings on record: at 10 µM, actives lie on both sides. The gist of the method: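 System: HEK293 cells with M4 receptor and GIRK channels | Incubation: Cells overnight at 37 °C, BTC-AM loading 1 h, reads 2 min total | Technique: Kinetic BTC-AM fluorescence sampled at 1 Hz, 10 s pre-addition baseline | Measure: Post-addition slope, 15–24 s, of baseline-normalized fluorescence | Control set: Carbachol positive, DMSO negative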
Chain of Muscarinic acetylcholine receptor M4 (Homo sapiens) (P08173 whole entry, looked up): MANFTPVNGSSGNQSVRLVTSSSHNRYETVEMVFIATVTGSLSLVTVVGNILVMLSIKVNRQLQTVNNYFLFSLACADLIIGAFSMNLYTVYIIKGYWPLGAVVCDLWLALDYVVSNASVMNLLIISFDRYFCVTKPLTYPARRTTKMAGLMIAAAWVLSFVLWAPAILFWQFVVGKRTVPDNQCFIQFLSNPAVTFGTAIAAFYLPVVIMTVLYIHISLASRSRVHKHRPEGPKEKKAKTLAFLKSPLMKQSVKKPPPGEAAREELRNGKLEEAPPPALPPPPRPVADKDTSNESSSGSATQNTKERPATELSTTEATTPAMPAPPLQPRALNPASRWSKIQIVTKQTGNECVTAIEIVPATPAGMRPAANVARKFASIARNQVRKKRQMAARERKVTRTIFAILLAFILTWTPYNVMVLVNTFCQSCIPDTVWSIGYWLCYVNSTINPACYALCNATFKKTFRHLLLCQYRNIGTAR

The nature of experiment [7]: inhibitors of Sendai virus-induced IRF3 signaling, primary screen, TLR/RLR signaling modifier project, cell-based, Sendai virus stimulus, luciferase, 10K MLSCN set (AID 602276).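 Further: firefly luciferase from ISG56 promoter only with Renilla not read in this screen; 0% = Sendai virus plus DMSO and 100% = medium plus DMSO without virus.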 The settings on record: HEK293 RL24 IRF3 luciferase reporter, at 10 µM, stronger effect = higher value. Background: In a reporter assay the amount or activity of a reporter protein is the signal.
Experiment [8] is described as follows: inhibitors of poly I:C-induced TLR3 signaling, primary screen, cell-based, poly I:C stimulus, luciferase, 10K MLSCN set (AID 602277;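 active means inhibition of the reporter signal at or above 50%; inactive means inhibition below 50%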). The settings on record: HEK293-TLR3 RL24 IRF3 luciferase reporter, at 10 µM, stronger effect = higher value.

SMILES strings stand for the structures. Activity calls are given as the source filed them.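 How the source made its calls, unless noted: active means inhibition at or above 50% at 10 µM; inactive means inhibition below 50%.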

As usually defined, the inhibition is the change of the read-out against control, counted positive when it falls. Turning to `O=c1cc(COn2nnc3ccc(C(F)(F)F)cc32)nc2sccn12`, the cell count in experiment [1] was determined as 379. The inhibition in experiment [1] is -22% (inactive); in experiment [3] it was -51.6% (inactive); in experiment [7], -2.54% (inactive); in experiment [8], 14.9% (inactive). Besides, in experiment [2], the inhibition of aggregation is -2.2% (inactive). Moreover, the nuclei count in experiment [2] was determined as 109%; in experiment [3], 141%. In addition, the fluorescence slope in experiment [4] is -0.478 (inactive); in experiment [6], 0.00817 (inactive). The NADPH fluorescence slope in experiment [5] was 3.2e-05 (inactive).
As to `CSc1nnc2c3ccccc3n(CCc3ccccc3)c2n1`, the cell count in experiment [1] was found to be 665. Besides, the inhibition was -0.5% (inactive) in experiment [1], 19.4% (inactive) in experiment [3], -13.2% (inactive) in experiment [7] and -163% (inactive) in experiment [8]. In addition, the inhibition of aggregation in experiment [2] is 20.5% (inactive). The nuclei count in experiment [2] amounted to 83.8%; in experiment [3], 104%. The fluorescence slope in experiment [4] is -0.342 (inactive); in experiment [6] it was 0.00531 (inactive). In addition, in experiment [5], the NADPH fluorescence slope was 1.9e-05 (inactive).
Consider `CC(c1ccccc1)N1C(=O)c2ccc(C(=O)NCc3ccco3)cc2C1=O` (stereo not drawn), for which, in experiment [1], the cell count was determined as 710. Further, the inhibition in experiment [1] was 6.3% (inactive); in experiment [3], 23.2% (inactive); in experiment [7] it was -11.4% (inactive); in experiment [8], 51.6% (active). In experiment [2], the inhibition of aggregation was -0.8% (inactive). Further, the results for the nuclei count in experiment [2] and in experiment [3] were 107% and 93.8%, respectively. The results for the fluorescence slope in experiment [4] and in experiment [6] were -0.46 (inactive) and 0.00569 (inactive), respectively. Besides, the NADPH fluorescence slope in experiment [5] is -2.6e-05 (inactive).
For the molecule `CCSC1=C(C#N)C(c2cccc(OC)c2)CC(=O)N1` (stereo not drawn), the cell count in experiment [1] came out at 667. In addition, the inhibition in experiment [1] was -14.3% (inactive); in experiment [3] it was -70.7% (inactive); in experiment [7], 14.9% (inactive); in experiment [8], 11.6% (inactive). Also, the inhibition of aggregation in experiment [2] was -16.9% (inactive). The nuclei count in experiment [2] is 101%; in experiment [3], 114%. The fluorescence slope is -0.496 (inactive) in experiment [4] and 0.00475 (inactive) in experiment [6]. Moreover, the NADPH fluorescence slope in experiment [5] was -3.8e-05 (inactive).
For `COC(=O)Cn1c(C)nc2c(sc3nc(C)cc(C)c32)c1=O`, the cell count in experiment [1] was 674. In addition, the inhibition is -5% (inactive) in experiment [1], 16% (inactive) in experiment [3], -40.7% (inactive) in experiment [7] and -91.2% (inactive) in experiment [8]. In addition, in experiment [2], the inhibition of aggregation is 14.7% (inactive). Also, the values for the nuclei count in experiment [2] and in experiment [3] were 81.2% and 100%, respectively. Moreover, the results for the fluorescence slope in experiment [4] and in experiment [6] were -0.603 (inactive) and 0.00473 (inactive), respectively. The NADPH fluorescence slope in experiment [5] was -2e-05 (inactive).
On to `Cc1ccccc1Cn1nc(C)c(NC(=O)c2noc3c2CCCC3)c1C`, for which the cell count in experiment [1] is 191. In addition, the inhibition in experiment [1] is -1.3% (inactive); in experiment [3], -13.5% (inactive); in experiment [7], -24.6% (inactive); in experiment [8], -32% (inactive). In addition, the inhibition of aggregation in experiment [2] is 7.3% (inactive). Further, the nuclei count in experiment [2] is 101%; in experiment [3] it was 120%. For the same molecule, the results for the fluorescence slope in experiment [4] and in experiment [6] were -0.571 (inactive) and 0.00499 (inactive), respectively. Besides, the NADPH fluorescence slope in experiment [5] is -2.7e-05 (inactive).
Consider `CCOC(=O)c1sc2nc3c(cc2c1N)COC(C)(C)C3`, for which the cell count in experiment [1] was 746. For the same molecule, the inhibition in experiment [1] was -5.9% (inactive); in experiment [3], 8.8% (inactive); in experiment [7] it was -38.4% (inactive); in experiment [8], -104% (inactive). Moreover, the inhibition of aggregation in experiment [2] is 0.2% (inactive). Also, the nuclei count in experiment [2] and in experiment [3] was 105% in each case. Moreover, the fluorescence slope in experiment [4] was -0.432 (inactive); in experiment [6] it was 0.0043 (inactive). In addition, in experiment [5], the NADPH fluorescence slope was -5.4e-06 (inactive).
With `Cc1nnc(SCCn2c(N3CC(C)CC(C)C3)nc3c2c(=O)n(C)c(=O)n3C)s1` (stereo not drawn), the cell count in experiment [1] is 207. Besides, the inhibition is 3.4% (inactive) in experiment [1], 60.7% (active) in experiment [3], 15.7% (inactive) in experiment [7] and 21.2% (inactive) in experiment [8]. The inhibition of aggregation in experiment [2] was 10.1% (inactive). The nuclei count stood at 84.9% in experiment [2] and 81.2% in experiment [3]. Moreover, the fluorescence slope was -0.598 (inactive) in experiment [4] and 0.00478 (inactive) in experiment [6]. Also, the NADPH fluorescence slope in experiment [5] is -2.7e-05 (inactive).
For the molecule `COc1cc(-c2c(C#N)c(N)nc3c2CCCC3)cc(OC)c1OC`, the cell count in experiment [1] turned out to be 620. Besides, the inhibition in experiment [1] is -8.6% (inactive); in experiment [3], -110% (inactive); in experiment [7], 20% (inactive); in experiment [8] it was 26.4% (inactive). Besides, the inhibition of aggregation in experiment [2] is 0.1% (inactive). The nuclei count in experiment [2] stood at 101%; in experiment [3] it was 121%. For the same molecule, the fluorescence slope in experiment [4] was -0.534 (inactive); in experiment [6], 0.0058 (inactive). Moreover, the NADPH fluorescence slope in experiment [5] is -6.8e-05 (inactive).
As to `CCC(Sc1nc2n[nH]c(C)c2c(=N)n1-c1cc(Cl)ccc1C)C(=O)N1CCOCC1` (stereo not drawn), the cell count in experiment [1] worked out at 338. Further, the inhibition in experiment [1] is -2.1% (inactive); in experiment [3], -273% (inactive); in experiment [7], -6.83% (inactive); in experiment [8], 10% (inactive). Further, the inhibition of aggregation in experiment [2] was 11.8% (inactive). For the same molecule, the nuclei count is 97.6% in experiment [2] and 108% in experiment [3]. Further, the results for the fluorescence slope in experiment [4] and in experiment [6] were -0.593 (inactive) and 0.00508 (inactive), respectively. For the same molecule, the NADPH fluorescence slope in experiment [5] is -1.6e-05 (inactive).
With `O=c1oc2ccccc2n1CCn1c2ccccc2c2nc3ccccc3nc21`, the cell count in experiment [1] worked out at 714. The inhibition in experiment [1] was -7.8% (inactive); in experiment [3] it was -9.3% (inactive); in experiment [7] it was -5.18% (inactive); in experiment [8], 9.99% (inactive). Moreover, the inhibition of aggregation in experiment [2] is -10.6% (inactive). The nuclei count is 103% in experiment [2] and 109% in experiment [3]. The fluorescence slope in experiment [4] is -0.273 (inactive); in experiment [6], 0.00487 (inactive). Moreover, the NADPH fluorescence slope in experiment [5] is -1.3e-05 (inactive).
On to `ON1C2CCCCC2N(O)C1c1c(F)c(F)c(F)c(F)c1F` (stereo not drawn), for which the cell count in experiment [1] was determined as 431. Also, the inhibition was 4.1% (inactive) in experiment [1], -53.7% (inactive) in experiment [3], 15.7% (inactive) in experiment [7] and 22% (inactive) in experiment [8]. The inhibition of aggregation in experiment [2] is -6.9% (inactive). Moreover, the nuclei count in experiment [2] is 105%; in experiment [3] it was 102%. Further, the results for the fluorescence slope in experiment [4] and in experiment [6] were -0.546 (inactive) and 0.00415 (inactive), respectively. For the same molecule, the NADPH fluorescence slope in experiment [5] was -2.9e-05 (inactive).
As to `Cc1ccc(S(=O)(=O)N2CCN(C(=O)CN3C(=O)NC4(CCOc5ccccc54)C3=O)CC2)cc1` (stereo not drawn), the cell count in experiment [1] was 697. Also, the inhibition in experiment [1] is -3.3% (inactive); in experiment [3], -38.5% (inactive); in experiment [7], -12.9% (inactive); in experiment [8], -7.58% (inactive). Besides, in experiment [2], the inhibition of aggregation is 8.6% (inactive). The nuclei count was found to be 106% in experiment [2] and 112% in experiment [3]. Also, the fluorescence slope is -0.44 (inactive) in experiment [4] and 0.00414 (inactive) in experiment [6]. The NADPH fluorescence slope in experiment [5] is -0.000543 (inactive).
